ChEMBL document CHEMBL4321819, “Simple Structural Modifications Converting a Bona fide MDM2 PROTAC Degrader into a Molecular Glue Molecule: A Cautionary Tale in the Design of PROTAC Degraders” (J Med Chem, 2019)
pIC50: −log10 of the molar value. The source made the active and inactive calls. No cut-off for these calls is given here.

Tests used:
RS4-11 [1] = assay: Antiproliferative activity against human RS4:11 cells expressing wild type p53 assessed as cell growth inhibition after 4 days by WST-8 assay; assay type: functional, cell-based; settings: RS4-11, 96 h
Procedure, shortened: (§1)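 Leukemia cells seeded at 10000–20000 cells/well, breast cancer lines at 5000–10000 cells/well. Serially diluted compound added, then 4 days at 37 °C, 5% CO2. Growth read with WST-8 reagent after at least 1 h, absorbance at 450 nm. RS4;11, MOLM-13 and breast lines were grown in RPMI 1640; MV-4-11 and HL-60 in IMDM; all with 10% FBS. Mean ± SE, at least three independent experiments.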

[2] = target: Eukaryotic peptide chain release factor GTP-binding subunit ERF3A (Homo sapiens, UniProt P15170); assay: Induction of GSPT1 degradation in human RS4:11 cells measured after 24 hrs by Western blot analysis; assay type: cell-based
[3] = target: T1, Protein cereblon/Eukaryotic peptide chain release factor GTP-binding subunit ERF3A/DNA damage-binding protein 1/Cullin-4A (Homo sapiens) (UniProt Q96SW2+Q16531+Q13619+P15170); assay: Protac activity at GSPT1/CUL4/DDB1/CRBN in human RS4:11/IRMI-2 cells harboring p53 hotspot mutation Y236H/R249G assessed as decrease in GSPT1 protein level after 2 hrs by Western blot analysis; assay type: cell-based
Procedure, shortened: (§2)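 RS4;11 (wild-type p53) or RS4;11/IRMI-2 (MDM2 inhibitor-resistant derivative, mutant p53) cells kept in RPMI 1640 with 10% FBS at 37 °C, 5% CO₂. 2×10^6 cells/well treated at the indicated concentrations and times, then lysed in ice-cold lysis buffer with protease inhibitor. GSPT1 detected by Western blot with a specific antibody.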

[4] = target: T1, Protein cereblon/Eukaryotic peptide chain release factor GTP-binding subunit ERF3A/DNA damage-binding protein 1/Cullin-4A (Homo sapiens); assay: Protac activity at GSPT1/CUL4/DDB1/CRBN in human RS4:11 cells expressing wild type p53 assessed as decrease in GSPT1 protein level after 2 hrs by Western blot analysis; assay type: cell-based; procedure, shortened: as §2
[5] = (§3) Antiproliferative activity against human RS4:11/IRMI-2 cells harboring p53 hotspot mutation Y236H/R249G assessed as cell growth inhibition after 4 days by WST-8 assay; assay type: functional, cell-based; settings: RS4-11, 96 h; procedure, shortened: as §1
MDA-MB-468 [6] = assay: Antiproliferative activity against human MDA-MB-468 cells transfected with CRBN siRNA LQ-021086-11-0002 assessed as cell growth inhibition after 4 days by WST-8 assay; assay type: functional, cell-based; settings: MDA-MB-468, 96 h
Procedure, shortened: (§4)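 MDA-MB-231 or MDA-MB-468 cells transfected for 2 days using Lipofectamine RNAiMAX with MDM2 siRNA, one of two CRBN siRNAs, or non-targeting control siRNA. Compound then added and growth read by WST-8 at 450 nm.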

MDA-MB-468 [7] = assay: Antiproliferative activity against human MDA-MB-468 cells assessed as cell growth inhibition after 4 days in presence of control siRNA for 3 days followed by compound treatment by WST-8 assay; assay type: functional, cell-based
[8] = target: T2, E3 ubiquitin-protein ligase Mdm2 (Homo sapiens, UniProt Q00987); assay: Displacement of PMDM6-F fluorescent probe from human recombinant His-tagged MDM2 (1 to 118 residues) after 15 mins by fluorescence polarization assay
Procedure, shortened: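 Recombinant human His-tagged MDM2 (residues 1–118) with a FAM-labelled p53-based peptide as fluorescent probe; competitive fluorescence-polarization binding. Mean ± standard error from at least three independent experiments.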
Target sequence in this assay (Q00987 whole entry, the tested form may be a part): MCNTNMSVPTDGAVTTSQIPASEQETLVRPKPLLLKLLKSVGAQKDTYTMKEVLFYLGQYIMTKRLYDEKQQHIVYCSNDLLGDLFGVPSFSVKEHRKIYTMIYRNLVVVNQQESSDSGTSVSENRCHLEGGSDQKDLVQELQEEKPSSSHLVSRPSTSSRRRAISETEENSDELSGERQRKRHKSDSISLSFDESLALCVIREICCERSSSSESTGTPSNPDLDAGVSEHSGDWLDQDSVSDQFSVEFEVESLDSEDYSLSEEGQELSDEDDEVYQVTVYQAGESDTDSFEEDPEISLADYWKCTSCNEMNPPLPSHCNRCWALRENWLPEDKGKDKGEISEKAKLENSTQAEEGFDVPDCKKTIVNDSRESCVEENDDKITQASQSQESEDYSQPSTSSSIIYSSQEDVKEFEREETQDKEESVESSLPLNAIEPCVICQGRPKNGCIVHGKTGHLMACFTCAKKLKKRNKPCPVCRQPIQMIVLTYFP

MDA-MB-468 [9] = assay: Antiproliferative activity against human MDA-MB-468 cells transfected with CRBN siRNA LQ-021086-10-0002 assessed as cell growth inhibition after 4 days by WST-8 assay; assay type: functional, cell-based; settings: MDA-MB-468, 96 h; procedure, shortened: as §4
MDA-MB-231 [10] = assay: Antiproliferative activity against human MDA-MB-231 cells transfected with CRBN siRNA LQ-021086-10-0002 assessed as cell growth inhibition after 4 days by WST-8 assay; assay type: functional, cell-based; settings: MDA-MB-231, 72 h, in the assay text read “after 3 days” for “after 4 days”; procedure, shortened: as §4
MDA-MB-231 [11] = assay: Antiproliferative activity against human MDA-MB-231 cells transfected with CRBN siRNA LQ-021086-11-0002 assessed as cell growth inhibition after 4 days by WST-8 assay; assay type: functional, cell-based; settings: MDA-MB-231, 96 h; procedure, shortened: as §4
MDA-MB-231 [12] = assay: Antiproliferative activity against human MDA-MB-231 cells assessed as cell growth inhibition after 4 days in presence of control siRNA for 3 days followed by compound treatment by WST-8 assay; assay type: functional, cell-based
RS4-11 [13] = assay: Antiproliferative activity against human RS4:11 cells expressing wild type p53 assessed as cell growth inhibition without interaction with cereblon after 4 days by WST-8 assay; assay type: functional, cell-based; settings: RS4-11, 96 h; procedure, shortened: as §1
[14] = Antiproliferative activity against human RS4:11/IRMI-2 cells harboring p53 hotspot mutation Y236H/R249G assessed as cell growth inhibition without interaction with cereblon after 4 days by WST-8 assay; assay type: functional, cell-based; settings: RS4-11, 96 h; procedure, shortened: as §1
MV4-11 = assay: Antiproliferative activity against human MV4-11 cells expressing wild type p53 assessed as cell growth inhibition after 4 days by WST-8 assay; assay type: functional, cell-based; settings: MV4-11, 96 h; procedure, shortened: as §1
MDA-MB-231 [15] = assay: Antiproliferative activity against human MDA-MB-231 cells harboring mutant p53 assessed as cell growth inhibition without interaction with cereblon after 4 days by WST-8 assay; assay type: functional, cell-based; settings: MDA-MB-231, 96 h
MDA-MB-468 [16] = assay: Antiproliferative activity against human MDA-MB-468 cells harboring mutant p53 assessed as cell growth inhibition without interaction with cereblon after 4 days by WST-8 assay; assay type: functional, cell-based; settings: MDA-MB-468, 96 h
MDA-MB-468 [17] = assay: Antiproliferative activity against human MDA-MB-468 cells harboring mutant p53 assessed as cell growth inhibition after 4 days by WST-8 assay; assay type: functional, cell-based; procedure, shortened: as §1
[18] = Antiproliferative activity against human RS4:11/IRMI-2 cells harboring p53 hotspot mutation Y236H/R249G assessed as MDM2-independent cell growth inhibition after 4 days by WST-8 assay; assay type: functional, cell-based; settings: RS4-11, 96 h; procedure, shortened: as §1
MDA-MB-231 [19] = assay: Antiproliferative activity against human MDA-MB-231 cells harboring mutant p53 assessed as cell growth inhibition after 4 days by WST-8 assay; assay type: functional, cell-based; procedure, shortened: as §1
[20] = target: T2, E3 ubiquitin-protein ligase Mdm2; assay: Induction of MDM2 degradation in human RS4:11 cells assessed as upregulation of p53 at 1000 to 3000 nM after 1 hr by Western blot analysis; assay type: cell-based
Procedure, shortened: (§5)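 Western blots of MDM2 and p53 protein were run on RS4;11 cells (wild-type p53) in RPMI 1640 with 10% FBS. 2×10^6 cells/well were treated at the indicated concentrations for 1 h or 2 h. Lysis was in ice-cold buffer with protease inhibitor, followed by probing with specific antibodies.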
Target sequence in this assay (Q00987 whole entry, looked up, the tested form may be a part): as the sequence (Q00987 whole entry, the tested form may be a part) above

MDA-MB-468 [21] = assay: Antiproliferative activity against human MDA-MB-468 cells assessed as cell growth inhibition after 4 days in presence of control siRNA for 2 days followed by compound treatment by WST-8 assay; assay type: functional, cell-based; procedure, shortened: as §4
MOLM-13 = assay: Antiproliferative activity against human MOLM13 cells expressing wild type p53 assessed as cell growth inhibition after 4 days by WST-8 assay; assay type: functional, cell-based; settings: MOLM-13, 96 h; procedure, shortened: as §1
MDA-MB-231 [22] = assay: Antiproliferative activity against human MDA-MB-231 cells transfected with MDM2 siRNA assessed as cell growth inhibition after 4 days by WST-8 assay; assay type: functional, cell-based; settings: MDA-MB-231, 96 h; procedure, shortened: as §4
HL-60 = assay: Antiproliferative activity against human HL60 cells with lack of p53 assessed as cell growth inhibition after 4 days by WST-8 assay; assay type: functional, cell-based; procedure, shortened: as §1
MDA-MB-231 [23] = assay: Antiproliferative activity against human MDA-MB-231 cells assessed as cell growth inhibition after 4 days in presence of control siRNA for 2 days followed by compound treatment by WST-8 assay; assay type: functional, cell-based; procedure, shortened: as §4
MDA-MB-468 [24] = assay: Antiproliferative activity against human MDA-MB-468 cells transfected with MDM2 siRNA assessed as cell growth inhibition after 4 days by WST-8 assay; assay type: functional, cell-based; settings: MDA-MB-468, 96 h; procedure, shortened: as §4
[25] = target: T2, E3 ubiquitin-protein ligase Mdm2; assay: Induction of MDM2 degradation in human RS4:11 cells assessed as upregulation of MDM2 at 1000 to 3000 nM after 1 hr by Western blot analysis; assay type: cell-based; procedure, shortened: as §5
Target sequence in this assay (Q00987 whole entry, looked up, the tested form may be a part): as the sequence (Q00987 whole entry, the tested form may be a part) above

Homo sapiens = species on record: Homo sapiens; assay: as §3; assay type: functional, cell-based; procedure, shortened: as §1
RS4-11 [26] = assay: Antiproliferative activity against human RS4:11 cells expressing wild type p53 assessed as MDM2-independent cell growth inhibition after 4 days by WST-8 assay; assay type: functional, cell-based; settings: RS4-11, 96 h; procedure, shortened: as §1
[27] = target: T1, Protein cereblon/Eukaryotic peptide chain release factor GTP-binding subunit ERF3A/DNA damage-binding protein 1/Cullin-4A (Homo sapiens); assay: Protac activity at GSPT1/CUL4/DDB1/CRBN in human RS4:11 cells expressing wild type p53 assessed as decrease in GSPT1 protein level at 1 to 3 uM after 24 hrs by Western blot analysis; assay type: cell-based; procedure, shortened: as §2
[28] = target: T1, Protein cereblon/Eukaryotic peptide chain release factor GTP-binding subunit ERF3A/DNA damage-binding protein 1/Cullin-4A (Homo sapiens); assay: Protac activity at GSPT1/CUL4/DDB1/CRBN in human RS4:11/IRMI-2 cells harboring p53 hotspot mutation Y236H/R249G assessed as decrease in GSPT1 protein level at 1 to 3 uM after 24 hrs by Western blot analysis; assay type: cell-based; procedure, shortened: as §2

T1 sequence (P15170 whole entry, looked up): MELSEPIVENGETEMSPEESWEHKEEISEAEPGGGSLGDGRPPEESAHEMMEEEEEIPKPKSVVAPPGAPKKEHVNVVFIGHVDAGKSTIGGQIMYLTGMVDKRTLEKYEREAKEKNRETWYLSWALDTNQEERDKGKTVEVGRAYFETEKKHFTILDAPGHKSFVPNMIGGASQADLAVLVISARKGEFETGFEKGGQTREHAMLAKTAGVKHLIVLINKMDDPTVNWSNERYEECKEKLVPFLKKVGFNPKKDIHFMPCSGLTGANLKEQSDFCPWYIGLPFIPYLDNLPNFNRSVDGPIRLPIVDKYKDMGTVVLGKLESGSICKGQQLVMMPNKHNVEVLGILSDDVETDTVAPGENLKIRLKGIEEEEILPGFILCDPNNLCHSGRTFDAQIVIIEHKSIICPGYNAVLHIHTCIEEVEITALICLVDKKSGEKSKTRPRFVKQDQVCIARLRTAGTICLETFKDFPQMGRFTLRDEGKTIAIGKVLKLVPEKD
T1 sequence (Q13619 whole entry, looked up): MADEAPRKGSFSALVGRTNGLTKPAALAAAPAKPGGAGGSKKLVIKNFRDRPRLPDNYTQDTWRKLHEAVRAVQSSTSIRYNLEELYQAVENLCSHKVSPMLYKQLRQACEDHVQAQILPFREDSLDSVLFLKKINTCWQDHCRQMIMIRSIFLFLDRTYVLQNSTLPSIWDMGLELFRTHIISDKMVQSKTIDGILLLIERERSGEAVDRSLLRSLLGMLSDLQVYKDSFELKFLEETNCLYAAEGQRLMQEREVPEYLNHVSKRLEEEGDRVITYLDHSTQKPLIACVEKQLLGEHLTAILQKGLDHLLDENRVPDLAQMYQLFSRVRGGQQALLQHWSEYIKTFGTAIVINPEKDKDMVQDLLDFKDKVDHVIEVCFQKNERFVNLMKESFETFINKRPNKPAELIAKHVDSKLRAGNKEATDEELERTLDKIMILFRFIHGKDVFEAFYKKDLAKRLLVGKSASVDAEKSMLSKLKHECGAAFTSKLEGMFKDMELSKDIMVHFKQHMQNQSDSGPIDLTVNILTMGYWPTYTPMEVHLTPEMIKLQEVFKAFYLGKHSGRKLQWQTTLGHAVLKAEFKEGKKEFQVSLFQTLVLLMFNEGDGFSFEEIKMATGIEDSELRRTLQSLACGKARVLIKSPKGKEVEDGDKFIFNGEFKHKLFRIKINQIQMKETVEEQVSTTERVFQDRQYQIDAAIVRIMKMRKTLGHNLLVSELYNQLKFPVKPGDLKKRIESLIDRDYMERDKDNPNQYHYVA
T1 sequence (Q16531 whole entry, looked up): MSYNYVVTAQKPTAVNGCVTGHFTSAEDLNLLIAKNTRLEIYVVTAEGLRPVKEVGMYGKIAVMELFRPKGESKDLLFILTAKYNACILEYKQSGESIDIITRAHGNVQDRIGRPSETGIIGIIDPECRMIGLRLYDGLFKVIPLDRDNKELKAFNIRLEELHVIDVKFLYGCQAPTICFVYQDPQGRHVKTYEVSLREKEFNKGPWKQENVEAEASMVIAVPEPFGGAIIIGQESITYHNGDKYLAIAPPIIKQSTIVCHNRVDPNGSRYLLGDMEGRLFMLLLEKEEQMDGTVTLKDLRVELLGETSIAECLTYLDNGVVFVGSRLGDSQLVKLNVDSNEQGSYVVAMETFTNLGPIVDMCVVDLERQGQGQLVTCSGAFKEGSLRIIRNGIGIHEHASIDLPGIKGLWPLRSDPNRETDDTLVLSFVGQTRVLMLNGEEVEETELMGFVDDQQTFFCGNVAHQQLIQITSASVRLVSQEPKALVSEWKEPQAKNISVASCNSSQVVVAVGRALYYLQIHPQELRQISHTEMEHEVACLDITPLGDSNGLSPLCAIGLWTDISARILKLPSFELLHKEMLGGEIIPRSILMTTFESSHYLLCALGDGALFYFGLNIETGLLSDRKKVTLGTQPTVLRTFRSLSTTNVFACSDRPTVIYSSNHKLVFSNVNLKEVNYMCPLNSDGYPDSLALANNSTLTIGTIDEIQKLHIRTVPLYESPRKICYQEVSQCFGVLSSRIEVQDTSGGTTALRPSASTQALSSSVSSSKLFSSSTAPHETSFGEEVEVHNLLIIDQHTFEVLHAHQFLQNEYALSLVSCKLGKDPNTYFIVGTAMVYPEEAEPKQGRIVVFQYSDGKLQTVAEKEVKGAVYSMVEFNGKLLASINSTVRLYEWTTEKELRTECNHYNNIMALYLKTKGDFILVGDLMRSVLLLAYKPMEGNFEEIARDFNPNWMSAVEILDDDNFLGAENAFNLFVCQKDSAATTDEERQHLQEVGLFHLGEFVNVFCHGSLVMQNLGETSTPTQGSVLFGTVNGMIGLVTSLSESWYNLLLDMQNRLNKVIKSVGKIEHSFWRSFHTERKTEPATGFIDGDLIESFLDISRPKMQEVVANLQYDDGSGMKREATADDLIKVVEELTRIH
T1 sequence (Q96SW2 whole entry, looked up): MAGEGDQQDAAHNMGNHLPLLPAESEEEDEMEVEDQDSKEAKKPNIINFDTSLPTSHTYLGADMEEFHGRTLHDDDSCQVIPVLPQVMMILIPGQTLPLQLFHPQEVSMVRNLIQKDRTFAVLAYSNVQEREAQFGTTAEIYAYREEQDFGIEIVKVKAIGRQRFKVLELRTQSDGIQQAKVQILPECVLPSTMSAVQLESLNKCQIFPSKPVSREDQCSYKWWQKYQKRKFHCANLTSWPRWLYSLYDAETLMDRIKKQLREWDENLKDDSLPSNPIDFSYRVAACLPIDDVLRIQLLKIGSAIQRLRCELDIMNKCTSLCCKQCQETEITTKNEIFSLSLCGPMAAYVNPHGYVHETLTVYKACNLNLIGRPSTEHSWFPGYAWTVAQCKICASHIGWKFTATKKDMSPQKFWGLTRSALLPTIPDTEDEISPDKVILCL
Eukaryotic peptide chain release factor GTP-binding subunit ERF3A, sequence (P15170 whole entry): as the sequence (P15170 whole entry, looked up) above

| Compound | pIC50 (RS4-11 [1]) | DC50 [2] [nM] | Activity [3] | Activity [4] | pIC50 [5] | pIC50 (MDA-MB-468 [6]) | pIC50 (MDA-MB-468 [7]) | pIC50 [8] | pIC50 (MDA-MB-468 [9]) | pIC50 (MDA-MB-231 [10]) | pIC50 (MDA-MB-231 [11]) | pIC50 (MDA-MB-231 [12]) | pIC50 [18] | pIC50 (RS4-11 [26]) | other results |
| --- | --- | --- | --- | --- | --- | --- | --- | --- | --- | --- | --- | --- | --- | --- | --- |
| O=C1CCC(N2Cc3c(CCCOCCOCCNC(=O)[C@@H]4NC5(CCCCC5)[C@@]5(C(=O)Nc6cc(Cl)ccc65)[C@H]4c4cccc(Cl)c4F)cccc3C2=O)C(=O)N1 (stereo partly drawn) | 8.31 | 1.2 | Active | Active | 8.31 | – | – | – | – | – | – | – | – | – | – |
| O=C(O)c1ccc(NC(=O)[C@@H]2NC3(CCCCC3)[C@@]3(C(=O)Nc4cc(Cl)ccc43)[C@H]2c2cccc(Cl)c2F)cc1 | – | – | – | – | – | < 5.52 | < 5.52 | 8.02 | < 5.52 | < 5.52 | < 5.52 | < 5.52 | – | – | – |
| CNC(=O)[C@@H]1NC2(CCCCC2)[C@@]2(C(=O)Nc3cc(Cl)ccc32)[C@H]1c1cccc(Cl)c1F | 6.17 | – | inactive | inactive | – | < 5.52 | < 5.52 | 7.32 | < 5.52 | < 5.52 | < 5.52 | < 5.52 | < 5.00 | 5.83 | pIC50 (RS4-11 [13]): 5.95; pIC50 [14]: 5.02; pIC50 (MV4-11): 6.05; pIC50 (MDA-MB-231 [15]): < 5.00; pIC50 (MDA-MB-468 [16]): < 5.00; growth inhibition (GI) (MDA-MB-468 [17]): inactive; growth inhibition (GI) (MDA-MB-231 [19]): inactive; Activity [20]: Active; pIC50 (MDA-MB-468 [21]): < 5.00; pIC50 (MOLM-13): 5.91; pIC50 (MDA-MB-231 [22]): < 5.00; growth inhibition (GI) (HL-60): inactive; pIC50 (MDA-MB-231 [23]): < 5.00; pIC50 (MDA-MB-468 [24]): < 5.00; Activity [25]: inactive; growth inhibition (GI) (Homo sapiens): inactive |
| O=C1CCC(N2Cc3c(CCCNC(=O)[C@@H]4NC5(CCCCC5)[C@@]5(C(=O)Nc6cc(Cl)ccc65)[C@H]4c4cccc(Cl)c4F)cccc3C2=O)C(=O)N1 (stereo partly drawn) | 6.89 | 120 | – | – | 6.74 | – | – | – | – | – | – | – | – | – | Activity [27]: Active; Activity [28]: Active |
| O=C1CCC(N2Cc3c(CCCCCNC(=O)[C@@H]4NC5(CCCCC5)[C@@]5(C(=O)Nc6ccccc65)[C@H]4c4ccccc4F)cccc3C2=O)C(=O)N1 (stereo partly drawn) | – | – | – | – | – | – | – | < 4.70 | – | – | – | – | 8.43 | 8.39 | – |
| O=C1CCC(N2Cc3c(CCCOCCNC(=O)[C@@H]4NC5(CCCCC5)[C@@]5(C(=O)Nc6cc(Cl)ccc65)[C@H]4c4cccc(Cl)c4F)cccc3C2=O)C(=O)N1 (stereo partly drawn) | 8.44 | 1.8 | Active | Active | 8.46 | – | – | – | – | – | – | – | – | – | – |
